In publication PMC2648812 (Journal of computer-aided molecular design, 2008):
“Also recorded” adds a separate entry of the source. Non-standard residues stand in square brackets, D forms with d. Residues, ends and D or L forms follow the SMILES beside them. ξ: configuration not given here. ξT = CC(O)C(N)C(=O)O

Key:
[1] = system: PDZ domain; conditions: previous virtual screening; cited from earlier work
[2] = biological target: T1, mouse Dvl1 PDZ domain (Mus musculus, UniProt P51141); assay: 15N HSQC NMR chemical shift perturbation titration; type: binding
T1 sequence (P51141 247-341): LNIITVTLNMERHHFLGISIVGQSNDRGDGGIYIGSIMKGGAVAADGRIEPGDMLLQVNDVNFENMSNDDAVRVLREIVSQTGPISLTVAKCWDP
Method in brief: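 15N-labeled mouse Dvl1 PDZ domain (residues 247-341) at 0.2-0.3 mM in 100 mM potassium phosphate pH 7.5, 10% D2O, 0.5 mM EDTA; 15N HSQC at 600 MHz, 25 °C. Five titration points (ligand:protein 1 to 15); Arg322 shift perturbation tracked, reported at about 10 equivalents. One-site model with dilution correction and two-parameter nonlinear least-squares fit gave KD. μM values were rescaled against the reference inhibitor's earlier fluorescence KD.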

[3] = biological target: PDZ domain; conditions: fluorescence spectroscopy, earlier studies; cited from earlier work
[4] = system: Wnt signaling (second axis formation); conditions: Xenopus, Wnt3A upstream of Dvl; cited from earlier work

Row | SMILES | binding to the PDZ domain [1] | Kd [2] [mM] | Δδ chemical shift perturbation changes of Arg322 ([2]; 10.4 equivalents of NSC668036) | Exchange regime (in words) ([2]; NMR titration of 15N-labeled PDZ domain) | difference between KDs by NMR and by fluorescence ([2]; NSC668036, NMR KD versus fluorescence KD) [fold] | Exchange regime ([2]; from intermediate exchange (++++) to fast exchange (+) with the PDZ domain) | Kd [3] [mM] | second axis formation induced by Wnt3A [4]
1 | CC(O)C(N)C(=O)NCC(=O)NCC(=O)O (stereo not drawn) [NSC344681, ((((2-amino-3-hydroxybutanoyl)amino)acetyl)amino)acetic acid] (H-[ξT]-Gly-Gly-OH) | non-binders; also recorded: do not bind to the PDZ domain |  |  |  |  |  |  | 
2 | CC(NC(=O)C(OC(=O)C(C)NC(=O)OC(C)(C)C)C(C)C)C(=O)OC(C(=O)O)C(C)C (stereo not drawn) [NSC668036, 9,15-diisopropyl-2,2,6,12-tetramethyl-4,7,10,13-tetraoxo-3,8,14-trioxa-5,11-diazahexadec an-16-oic acid] |  | 27 | 0.035 | fast exchange regime | 114 | + | 0.237 | inhibited the second axis formation
3 | COC(=O)C(CON)C(=O)NC(=O)C(N)CON (stereo not drawn) [NSC119132, methyl 3-((2-amino-3-(aminooxy)propanoyl)amino)-2-((aminooxy)methyl)-3-oxopropanoate] | non-binders; also recorded: do not bind to the PDZ domain |  |  |  |  |  |  | 
